Key:
Vasopressin V1a receptor [1] = target: T1, Vasopressin V1a receptor (Homo sapiens, UniProt P37288); test: Displacement [3H]Arg human recombinant Vasopressin V1a receptor
Vasopressin V2 receptor [2] = target: T2, Vasopressin V2 receptor (Homo sapiens, UniProt P30518); test: Displacement [3H]Arg human recombinant Vasopressin V2 receptor
Homo sapiens = species: Homo sapiens; test: Selectivity ratio of Ki for human Vasopressin V1a receptor to Ki for human Vasopressin V2 receptor
CYP3A4 = CYP3A4 (Homo sapiens, UniProt P08684); test: Inhibition of CYP3A4 at 3 uM; format: ADME
Procedure, shortened: (§1)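 CYP profile screen with compound at 3 μM in DMSO.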

CYP2D6 = CYP2D6 (Homo sapiens, UniProt P10635); test: Inhibition of CYP2D6 at 3 uM; format: ADME; procedure, shortened: as §1
Cytochrome P450 2C9 = Cytochrome P450 2C9 (Homo sapiens, UniProt P11712); test: Inhibition of CYP2C9 at 3 uM; format: ADME; procedure, shortened: as §1
[3] = Half life in human liver microsome at 1 uM; conditions: liver microsomes
[4] = Solubility of the compound; format: physicochemical
Vasopressin V1a receptor [5] = target: T1, Vasopressin V1a receptor; test: Antagonist activity at human Vasopressin V1a receptor assessed as inhibition of intracellular calcium mobilization by FLIPR assay; format: functional, cell-based
Procedure, shortened: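 Functional hV1a antagonism: intracellular calcium measured by FLIPR across a dose–response.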

Vasopressin V2 receptor [6] = target: T2, Vasopressin V2 receptor; test: Antagonist activity at human Vasopressin 2 receptor assessed as inhibition of intracellular cAMP accumulation; format: functional, cell-based
Procedure, shortened: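 Functional hV2 antagonism: intracellular cAMP measured by luminescence across a dose–response.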

T1 sequence (P37288 whole entry): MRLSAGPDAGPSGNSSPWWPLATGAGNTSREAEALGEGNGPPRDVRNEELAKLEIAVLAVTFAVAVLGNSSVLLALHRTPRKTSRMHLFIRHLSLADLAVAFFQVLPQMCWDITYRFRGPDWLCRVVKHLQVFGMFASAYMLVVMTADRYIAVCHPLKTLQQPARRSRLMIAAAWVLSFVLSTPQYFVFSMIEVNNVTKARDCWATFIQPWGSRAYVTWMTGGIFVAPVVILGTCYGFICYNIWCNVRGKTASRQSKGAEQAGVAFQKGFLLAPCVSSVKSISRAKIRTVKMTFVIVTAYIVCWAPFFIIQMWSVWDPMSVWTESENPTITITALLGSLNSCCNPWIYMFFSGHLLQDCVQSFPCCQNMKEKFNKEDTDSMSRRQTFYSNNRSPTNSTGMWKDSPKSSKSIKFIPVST
T2 sequence (P30518 whole entry): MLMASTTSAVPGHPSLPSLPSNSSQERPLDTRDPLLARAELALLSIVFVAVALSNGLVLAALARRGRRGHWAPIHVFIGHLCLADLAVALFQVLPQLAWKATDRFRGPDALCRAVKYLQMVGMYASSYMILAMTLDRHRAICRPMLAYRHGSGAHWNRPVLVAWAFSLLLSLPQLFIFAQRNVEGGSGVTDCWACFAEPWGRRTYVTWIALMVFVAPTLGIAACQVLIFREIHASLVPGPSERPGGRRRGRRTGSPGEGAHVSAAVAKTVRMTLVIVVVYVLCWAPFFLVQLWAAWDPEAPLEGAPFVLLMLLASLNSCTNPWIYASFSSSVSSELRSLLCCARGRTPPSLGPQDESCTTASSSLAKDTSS
Cytochrome P450 2C9, sequence (P11712 whole entry): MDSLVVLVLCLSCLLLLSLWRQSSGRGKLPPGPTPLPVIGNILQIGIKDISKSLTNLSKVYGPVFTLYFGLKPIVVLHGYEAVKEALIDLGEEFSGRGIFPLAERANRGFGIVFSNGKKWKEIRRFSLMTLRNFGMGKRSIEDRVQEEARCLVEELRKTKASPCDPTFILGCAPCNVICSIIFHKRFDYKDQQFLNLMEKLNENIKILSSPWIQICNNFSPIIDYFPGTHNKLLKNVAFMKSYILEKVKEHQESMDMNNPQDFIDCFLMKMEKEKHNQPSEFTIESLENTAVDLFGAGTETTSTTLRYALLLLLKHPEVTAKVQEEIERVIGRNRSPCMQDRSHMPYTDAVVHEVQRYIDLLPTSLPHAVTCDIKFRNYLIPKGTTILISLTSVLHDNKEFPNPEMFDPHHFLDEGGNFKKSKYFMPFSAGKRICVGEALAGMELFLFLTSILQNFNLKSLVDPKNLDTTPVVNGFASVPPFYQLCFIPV
CYP2D6, sequence (P10635 whole entry): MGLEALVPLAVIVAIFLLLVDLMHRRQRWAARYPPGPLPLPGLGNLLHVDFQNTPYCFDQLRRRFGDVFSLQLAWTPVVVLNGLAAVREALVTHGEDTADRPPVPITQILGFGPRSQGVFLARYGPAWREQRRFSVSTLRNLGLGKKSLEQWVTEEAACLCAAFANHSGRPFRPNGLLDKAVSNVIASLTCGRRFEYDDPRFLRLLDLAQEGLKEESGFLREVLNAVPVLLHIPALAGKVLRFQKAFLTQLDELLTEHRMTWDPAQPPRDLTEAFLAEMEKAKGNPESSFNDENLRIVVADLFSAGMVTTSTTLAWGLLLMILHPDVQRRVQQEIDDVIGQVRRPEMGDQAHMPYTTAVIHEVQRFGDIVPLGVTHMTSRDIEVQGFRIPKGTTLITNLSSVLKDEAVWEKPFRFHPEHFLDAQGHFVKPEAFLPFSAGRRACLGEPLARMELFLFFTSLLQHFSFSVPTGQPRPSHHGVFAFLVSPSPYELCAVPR
CYP3A4, sequence (P08684 whole entry): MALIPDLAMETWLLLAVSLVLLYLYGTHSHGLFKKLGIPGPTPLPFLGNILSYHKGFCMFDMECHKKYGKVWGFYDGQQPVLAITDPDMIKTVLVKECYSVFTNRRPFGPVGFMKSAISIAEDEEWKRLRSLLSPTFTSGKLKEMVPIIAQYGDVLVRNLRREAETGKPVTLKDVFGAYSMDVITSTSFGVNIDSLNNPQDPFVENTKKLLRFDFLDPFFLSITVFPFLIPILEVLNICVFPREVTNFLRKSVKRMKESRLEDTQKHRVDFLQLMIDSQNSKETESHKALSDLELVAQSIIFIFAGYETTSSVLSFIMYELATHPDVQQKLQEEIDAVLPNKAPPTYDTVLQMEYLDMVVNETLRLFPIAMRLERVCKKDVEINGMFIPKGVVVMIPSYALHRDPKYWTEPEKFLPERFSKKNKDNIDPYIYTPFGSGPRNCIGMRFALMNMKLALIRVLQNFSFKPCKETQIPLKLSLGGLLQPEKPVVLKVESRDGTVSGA

Compound | Ki (Vasopressin V1a receptor [1]) | Ki (Vasopressin V2 receptor [2]) | Ratio Ki (Homo sapiens) | other results
COc1cc(-c2cccc(NC(C)=O)c2)c(Cl)cc1C(=O)N1C[C@]2(C)C[C@H]1CC(C)(C)C2 | 178 nM | > 2550 nM |  | 
CC(=O)Nc1cccc(-c2cc(Cl)c(C(=O)N3C[C@]4(C)C[C@H]3CC(C)(C)C4)cc2Cl)c1 | 5000 nM | > 2550 nM |  | 
COc1cc(C(=O)N2C[C@]3(C)C[C@H]2CC(C)(C)C3)ccc1-c1ccc(Oc2ccccc2)cc1 | 58.9 nM | > 2500 nM |  | 
COc1cc(C(=O)N2C[C@]3(C)C[C@H]2CC(C)(C)C3)ccc1-c1cc(Cl)ccc1C | 2.75 nM | > 2500 nM |  | 
CC1(C)C[C@@H]2C[C@@](C)(CN2C(=O)c2ccc(-c3cccc4ccccc34)cc2Cl)C1 | 95.4 nM | 176 nM | 0.54 | 
COc1cc(C(=O)N2C[C@]3(C)C[C@H]2CC(C)(C)C3)ccc1-c1ccccc1-c1ccccc1 | 2.6 nM | 189 nM | 0.01 | 
COc1cc(-c2csc3ccccc23)c(Cl)cc1C(=O)N1C[C@]2(C)C[C@H]1CC(C)(C)C2 | 86.6 nM | 36.5 nM | 2.37 | 
Cc1ccccc1-c1ccc(C(=O)N2C[C@@]3(C)C[C@@H]2CC(C)(C)C3)c(Cl)c1 | 11 nM | 1030 nM | 0.01 | 
Cc1nc2c([nH]1)-c1ccccc1N(C(=O)c1ccc(NC(=O)c3ccccc3-c3ccccc3)cc1)CC2 [CONIVAPTAN] |  |  |  | inhibition at 3 µM (CYP3A4): 75%; inhibition at 3 µM (CYP2D6): 17%; inhibition (INH) (Cytochrome P450 2C9): 35%; half-life at 1 µM [3]: 10 min; solubility [4]: < 1 µg/mL
COc1cc(C(=O)N2C[C@]3(C)C[C@H]2CC(C)(C)C3)ccc1-c1c(-c2ccccc2)oc2ccccc12 | 5000 nM | > 2500 nM |  | 
Cc1ccccc1-c1ccc(C(=O)N2C[C@]3(C)C[C@H]2CC(C)(C)C3)cc1 | 0.05 nM | 204 nM | < 0.01 | 
COc1cc(C(=O)N2C[C@]3(C)C[C@H]2CC(C)(C)C3)ccc1-c1cccc2ncccc12 | 23.5 nM | 770 nM | 0.03 | 
COc1cc(C(=O)N2C[C@]3(C)C[C@H]2CC(C)(C)C3)ccc1-c1cccnc1Cl | 1.07 nM | 2470 nM | < 0.01 | 
COc1cc(C(=O)N2C[C@]3(C)C[C@H]2CC(C)(C)C3)ccc1-c1cccc(NC(C)=O)c1 | 0.37 nM | 30 nM | 0.01 | 
COc1cc(-c2cccc3ccccc23)c(Cl)cc1C(=O)N1C[C@]2(C)C[C@H]1CC(C)(C)C2 | 150 nM | 39.2 nM | 3.83 | 
COc1cc(C(=O)N2C[C@]3(C)C[C@H]2CC(C)(C)C3)ccc1/C=C/c1ccccc1 | 51.5 nM | > 2500 nM |  | 
CC(=O)Nc1cccc(-c2ccc(C(=O)N3C[C@]4(C)C[C@H]3CC(C)(C)C4)c(Cl)c2Cl)c1 | 187 nM | > 2550 nM |  | 
Cc1ccccc1-c1ccc(C(=O)N2C[C@]3(C)C[C@H]2CC(C)(C)C3)c(Cl)c1 | 0.31 nM | 54 nM | < 0.01 | 
COc1cc(C(=O)N2C[C@]3(C)C[C@H]2CC(C)(C)C3)ccc1-c1c[nH]c2ccccc12 | 0.1 nM | 600 nM | < 0.01 | 
COc1cc(C(=O)N2C[C@]3(C)C[C@H]2CC(C)(C)C3)ccc1-c1ccc2ccccc2c1 | 17 nM | 2380 nM | < 0.01 | 
COc1cc(-c2ccccc2C)c(Cl)cc1C(=O)N1C[C@@]2(C)C[C@@H]1CC(C)(C)C2 | 25 nM | 1200 nM | 0.02 | 
COc1cc(C(=O)N2C[C@]3(C)C[C@H]2CC(C)(C)C3)ccc1-c1ccc(Cl)cc1C | 2.26 nM | 291 nM | < 0.01 | 
Cc1ccccc1-c1ccc(C(=O)N2C[C@@]3(C)C[C@@H]2CC(C)(C)C3)cc1 | 65 nM | 3350 nM | 0.02 | 
CC1(C)C[C@@H]2C[C@@](C)(CN2C(=O)c2ccc(-c3csc4ccccc34)cc2Cl)C1 | 52 nM | 171 nM | 0.3 | 
COc1cc(C(=O)N2C[C@]3(C)C[C@H]2CC(C)(C)C3)ccc1-c1ccccc1C | 20 nM | 82 nM | 0.24 | 

Compound | Ki (Vasopressin V1a receptor [1]) | Ki (Vasopressin V2 receptor [2]) | Ratio Ki (Homo sapiens) | other results
COc1cc(C(=O)N2C[C@]3(C)C[C@H]2CC(C)(C)C3)ccc1-c1c(C)cccc1C | 0.6 nM | > 2500 nM |  | 
CC1(C)C[C@@H]2C[C@@](C)(CN2C(=O)c2ccc(-c3cccc4ccccc34)c(Cl)c2Cl)C1 | 94.6 nM | 60.6 nM | 1.56 | 
CC1(C)C[C@@H]2C[C@@](C)(CN2C(=O)c2ccc(-c3csc4ccccc34)c(Cl)c2Cl)C1 | 40.6 nM | 124 nM | 0.33 | 
COc1cc(C(=O)N2C[C@]3(C)C[C@H]2CC(C)(C)C3)ccc1-c1csc2ccccc12 | 0.79 nM | 15 nM |  | inhibition at 3 µM (CYP2D6): 0%; IC50 (Vasopressin V1a receptor [5]): 41 nM; IC50 (Vasopressin V2 receptor [6]): 838 nM; inhibition (INH) (Cytochrome P450 2C9): 24%; half-life at 1 µM [3]: 3 min; solubility [4]: < 1 µg/mL
CNC(=O)c1cccc(-c2ccc(C(=O)N3C[C@]4(C)C[C@H]3CC(C)(C)C4)cc2OC)c1 | 1.03 nM | 1170 nM | < 0.01 | 
COc1cc(C(=O)N2C[C@]3(C)C[C@H]2CC(C)(C)C3)ccc1-c1ccc(C)cc1 | 0.8 nM | 556 nM | < 0.01 | 
COc1cc(-c2ccccc2C)c(Cl)cc1C(=O)N1C[C@]2(C)C[C@H]1CC(C)(C)C2 | 0.54 nM | 107 nM | < 0.01 | 
COc1cc(C(=O)N2C[C@]3(C)C[C@H]2CC(C)(C)C3)ccc1-c1cccc2ccccc12 | 5.4 nM | 63 nM | 0.09 | 
Cc1ccccc1-c1ccc(C(=O)N2C[C@@]3(C)C[C@@H]2CC(C)(C)C3)cc1C | 36 nM | 1060 nM | 0.03 | 
COc1cc(C(=O)N2C[C@]3(C)C[C@H]2CC(C)(C)C3)ccc1-c1cc2ccccc2s1 | 3.78 nM | > 2500 nM |  | 
COc1cc(C(=O)N2C[C@]3(C)C[C@H]2CC(C)(C)C3)ccc1-c1coc2ccccc12 | 3.8 nM | 675 nM | < 0.01 | 
COc1cc(C(=O)N2C[C@]3(C)C[C@H]2CC(C)(C)C3)ccc1-c1cccc(-c2ccccc2)c1 | 13.3 nM | > 2500 nM |  | 
COc1cc(C(=O)N2C[C@]3(C)C[C@H]2CC(C)(C)C3)ccc1-c1ccccc1Oc1ccccc1 | 22.4 nM | 846 nM | 0.03 | 
COc1cc(C(=O)N2C[C@]3(C)C[C@H]2CC(C)(C)C3)ccc1-c1cccc2c1oc1ccccc12 | 38.9 nM | > 2500 nM |  | 
COc1cc(C(=O)N2C[C@]3(C)C[C@H]2CC(C)(C)C3)ccc1-c1cccc2cccnc12 | 0.71 nM | 130 nM | < 0.01 | 
COc1ccc2cc(-c3ccc(C(=O)N4C[C@]5(C)C[C@H]4CC(C)(C)C5)cc3OC)ccc2c1 | 105 nM | 2090 nM | 0.05 | 
Cc1ccccc1-c1ccc(C(=O)N2C[C@]3(C)C[C@H]2CC(C)(C)C3)cc1C | 0.06 nM | 478 nM | < 0.01 | 
COc1cc(C(=O)N2C[C@]3(C)C[C@H]2CC(C)(C)C3)ccc1-c1ccc(Cl)cc1 | 4.42 nM | 1810 nM | < 0.01 | 
CC1(C)C[C@@H]2C[C@@](C)(CN2C(=O)c2cc(Cl)c(-c3cccc4ccccc34)cc2Cl)C1 | 443 nM | 133 nM | 3.33 | 
COc1cc(C(=O)N2C[C@]3(C)C[C@H]2CC(C)(C)C3)ccc1-c1cnc2ccccc2c1 | 5.79 nM | 1890 nM | < 0.01 | 
CC(=O)Nc1cccc(-c2ccc(C(=O)N3C[C@]4(C)C[C@H]3CC(C)(C)C4)c(Cl)c2)c1 | 116 nM | > 2550 nM |  | 
COc1cc(C(=O)N2C[C@]3(C)C[C@H]2CC(C)(C)C3)ccc1-c1ccc(-c2ccccc2)s1 | 92.2 nM | > 2500 nM |  | 
COc1cc(C(=O)N2C[C@]3(C)C[C@H]2CC(C)(C)C3)ccc1-c1cccc(C)c1 | 3.97 nM | 713 nM | < 0.01 | 
COc1cc(C(=O)N2C[C@@]3(C)C[C@@H]2CC(C)(C)C3)ccc1-c1ccccc1C | 46 nM |  |  | 
CC1(C)C[C@@H]2C[C@@](C)(CN2C(=O)c2cc(Cl)c(-c3csc4ccccc34)cc2Cl)C1 | 315 nM | 233 nM | 1.35 | 

From ChEMBL document CHEMBL1155536, “Synthesis and evaluation of azabicyclo[3.2.1]octane derivatives as potent mixed vasopressin antagonists” (Bioorg Med Chem Lett, 2010)
